Test system: Fibroblast
Assay: Multiplex assay against human fibroblast
Assay type: toxicity, cell-based
Outline: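 Cells stained live at seeding with Hoechst33342, BioTracker Green Microtubule Cytoskeleton Dye, MitoTracker Red and Annexin V Alexa Fluor 680 were imaged on a CQ1 microscope at 37°C and 5% CO2 after compound addition. Their classification by CellPathfinder machine-learning gating ran from Hoechst high-intensity objects versus normal cells, to healthy, pyknosed or fragmented nuclei among normal cells, to mitotic or apoptotic among pyknosed cells. Tubulin, mitochondrial-mass and membrane-permeability phenotypes are per cents of healthy-nucleus cells.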

[1] = 12 h, 1 µM, compound concentration 1 uM, replicate 1
[2] = 12 h, 1 µM, compound concentration 1 uM, replicate 2
[3] = 12 h, 10 µM, compound concentration 10 uM, replicate 1
[4] = 12 h, 10 µM, compound concentration 10 uM, replicate 2
[5] = 24 h, 1 µM, compound concentration 1 uM, replicate 1
[6] = 24 h, 1 µM, compound concentration 1 uM, replicate 2
[7] = 24 h, 10 µM, compound concentration 10 uM, replicate 1
[8] = 24 h, 10 µM, compound concentration 10 uM, replicate 2
[9] = 48 h, 1 µM, compound concentration 1 uM, replicate 1
[10] = 48 h, 1 µM, compound concentration 1 uM, replicate 2
[11] = 48 h, 10 µM, compound concentration 10 uM, replicate 1
[12] = 48 h, 10 µM, compound concentration 10 uM, replicate 2

Compound: CN(C)C(=O)N[C@H]1CC[C@H](CCN2CCN(c3cccc(Cl)c3Cl)CC2)CC1.Cl [CARIPRAZINE HYDROCHLORIDE]
- Population Apoptotic (%) [1]: 65%
- Population Fragmented Nuclei (%) [1]: 15%
- Population Healthy Nuclei (%) [1]: 51%
- Population Hoechst High Intensity Objects (%) [1]: 6%
- Population Membrane Permeable-Phenotype (%) [1]: 32%
- Population Mitochondria Different-Phenotype (%) [1]: 10%
- Population Mitotic Cells (%) [1]: 34%
- Population Normal (%) [1]: 93%
- Population Pyknosed Nuclei (%) [1]: 33%
- Population Tubulin-Different-Phenotype (%) [1]: 45%
- Total Cell Count [1]: 83
- Population Apoptotic (%) [2]: 60%
- Population Fragmented Nuclei (%) [2]: 7%
- Population Healthy Nuclei (%) [2]: 84%
- Population Membrane Permeable-Phenotype (%) [2]: 6%
- Population Mitochondria Different-Phenotype (%) [2]: 29%
- Population Mitotic Cells (%) [2]: 40%
- Population Pyknosed Nuclei (%) [2]: 8%
- Population Tubulin-Different-Phenotype (%) [2]: 22%
- Total Cell Count [2]: 61
- Population Apoptotic (%) [3]: 71%
- Population Fragmented Nuclei (%) [3]: 26%
- Population Healthy Nuclei (%) [3]: 38%
- Population Hoechst High Intensity Objects (%) [3]: 16%
- Population Membrane Permeable-Phenotype (%) [3]: 16%
- Population Mitochondria Different-Phenotype (%) [3]: 28%
- Population Mitotic Cells (%) [3]: 28%
- Population Normal (%) [3]: 83%
- Population Pyknosed Nuclei (%) [3]: 34%
- Population Tubulin-Different-Phenotype (%) [3]: 92%
- Total Cell Count [3]: 155
- Population Apoptotic (%) [4]: 36%
- Population Fragmented Nuclei (%) [4]: 17%
- Population Healthy Nuclei (%) [4]: 57%
- Population Hoechst High Intensity Objects (%) [4]: 3%
- Population Membrane Permeable-Phenotype (%) [4]: 47%
- Population Mitochondria Different-Phenotype (%) [4]: 95%
- Population Mitotic Cells (%) [4]: 63%
- Population Normal (%) [4]: 96%
- Population Pyknosed Nuclei (%) [4]: 25%
- Population Tubulin-Different-Phenotype (%) [4]: 95%
- Total Cell Count [4]: 79
- Population Apoptotic (%) [5]: 72%
- Population Fragmented Nuclei (%) [5]: 21%
- Population Healthy Nuclei (%) [5]: 49%
- Population Hoechst High Intensity Objects (%) [5]: 10%
- Population Membrane Permeable-Phenotype (%) [5]: 21%
- Population Mitochondria Different-Phenotype (%) [5]: 11%
- Population Mitotic Cells (%) [5]: 28%
- Population Normal (%) [5]: 89%
- Population Pyknosed Nuclei (%) [5]: 29%
- Population Tubulin-Different-Phenotype (%) [5]: 45%
- Total Cell Count [5]: 95
- Population Apoptotic (%) [6]: 66%
- Population Fragmented Nuclei (%) [6]: 6%
- Population Healthy Nuclei (%) [6]: 84%
- Population Hoechst High Intensity Objects (%) [6]: 4%
- Population Membrane Permeable-Phenotype (%) [6]: 7%
- Population Mitochondria Different-Phenotype (%) [6]: 22%
- Population Mitotic Cells (%) [6]: 33%
- Population Normal (%) [6]: 95%
- Population Pyknosed Nuclei (%) [6]: 9%
- Population Tubulin-Different-Phenotype (%) [6]: 14%
- Total Cell Count [6]: 67
- Population Apoptotic (%) [7]: 70%
- Population Fragmented Nuclei (%) [7]: 23%
- Population Healthy Nuclei (%) [7]: 54%
- Population Hoechst High Intensity Objects (%) [7]: 18%
- Population Membrane Permeable-Phenotype (%) [7]: 17%
- Population Mitochondria Different-Phenotype (%) [7]: 36%
- Population Mitotic Cells (%) [7]: 29%
- Population Normal (%) [7]: 81%
- Population Pyknosed Nuclei (%) [7]: 21%
- Population Tubulin-Different-Phenotype (%) [7]: 82%
- Total Cell Count [7]: 190
- Population Apoptotic (%) [8]: 94%
- Population Healthy Nuclei (%) [8]: 55%
- Population Hoechst High Intensity Objects (%) [8]: 3%
- Population Membrane Permeable-Phenotype (%) [8]: 42%
- Population Mitochondria Different-Phenotype (%) [8]: 95%
- Population Mitotic Cells (%) [8]: 5%
- Population Normal (%) [8]: 96%
- Population Pyknosed Nuclei (%) [8]: 20%
- Population Tubulin-Different-Phenotype (%) [8]: 95%
- Total Cell Count [8]: 87
- Population Apoptotic (%) [9]: 65%
- Population Fragmented Nuclei (%) [9]: 35%
- Population Healthy Nuclei (%) [9]: 46%
- Population Hoechst High Intensity Objects (%) [9]: 7%
- Population Membrane Permeable-Phenotype (%) [9]: 20%
- Population Mitochondria Different-Phenotype (%) [9]: 4%
- Population Mitotic Cells (%) [9]: 35%
- Population Normal (%) [9]: 92%
- Population Pyknosed Nuclei (%) [9]: 18%
- Population Tubulin-Different-Phenotype (%) [9]: 56%
- Total Cell Count [9]: 117
- Population Apoptotic (%) [10]: 60%
- Population Fragmented Nuclei (%) [10]: 25%
- Population Healthy Nuclei (%) [10]: 69%
- Population Hoechst High Intensity Objects (%) [10]: 11%
- Population Membrane Permeable-Phenotype (%) [10]: 7%
- Population Mitochondria Different-Phenotype (%) [10]: 3%
- Population Mitotic Cells (%) [10]: 40%
- Population Normal (%) [10]: 88%
- Population Pyknosed Nuclei (%) [10]: 5%
- Population Tubulin-Different-Phenotype (%) [10]: 38%
- Total Cell Count [10]: 103
- Population Apoptotic (%) [11]: 80%
- Population Fragmented Nuclei (%) [11]: 37%
- Population Healthy Nuclei (%) [11]: 53%
- Population Hoechst High Intensity Objects (%) [11]: 31%
- Population Membrane Permeable-Phenotype (%) [11]: 10%
- Population Mitochondria Different-Phenotype (%) [11]: 20%
- Population Mitotic Cells (%) [11]: 20%
- Population Normal (%) [11]: 68%
- Population Pyknosed Nuclei (%) [11]: 9%
- Population Tubulin-Different-Phenotype (%) [11]: 81%
- Total Cell Count [11]: 235
- Population Apoptotic (%) [12]: 33%
- Population Fragmented Nuclei (%) [12]: 33%
- Population Healthy Nuclei (%) [12]: 63%
- Population Hoechst High Intensity Objects (%) [12]: 32%
- Population Membrane Permeable-Phenotype (%) [12]: 7%
- Population Mitochondria Different-Phenotype (%) [12]: 12%
- Population Mitotic Cells (%) [12]: 66%
- Population Normal (%) [12]: 67%
- Population Pyknosed Nuclei (%) [12]: 2%
- Population Tubulin-Different-Phenotype (%) [12]: 85%
- Total Cell Count [12]: 162
